# Reference: ChEMBL document CHEMBL4513216, “Probing the Open Global Health Chemical Diversity Library for Multistage-Active Starting Points for Next-Generation Antimalarials” (ACS Infect Dis, 2020)
# Assay: Toxicity liver stage against HepG2, at 10uM
# Format: cell-based
# Set-up: test concentration 10 uM, cell line HepG2-A16-CD81EGFP
# Conditions: human, HepG2-A16-CD81EGFP cells; read-out: INHIBITION
# In short: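 Uninfected HepG2-A16-CD81EGFP cells, 3 × 10^3 per well, 1536-well, plated on prespotted compound at 10 μM final, parasite-free screening media added to match infected plates; puromycin 10 μM positive, DMSO 0.5% negative; run in parallel with 48 h PbLuc assay at 37 °C, 5% CO2; viability by CellTiter-Glo luminescence, normalized to controls.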
smiles,measurement,value
O=C(NCCn1ccnc1)c1cc(F)cc(Br)c1,cytotoxicity at 10 µM,-1.62%
CS(=O)(=O)CCCOc1cccc(-n2ccnc2)c1,cytotoxicity at 10 µM,5.13%
CCC(C)(CC(=O)O)NC(=O)Cc1ccccc1Br (stereo unspecified),cytotoxicity at 10 µM,1.29%
CCCS(=O)(=O)N1CCN(C(=O)CO)CC1,cytotoxicity at 10 µM,-1.96%
CC(C)Oc1nnc(SCC(=O)NCC(=O)N2CCCC2)s1,cytotoxicity at 10 µM,1.38%
Cc1nc(-c2ccccc2)sc1CSC(C)C(N)=O (stereo unspecified),cytotoxicity at 10 µM,-6.55%
CCC(C)(C)NC(=O)c1ccc(-c2ccco2)[nH]c1=O,cytotoxicity at 10 µM,-15.6%
CCCC1CCCN(C(=O)Nc2ccnc(C(=O)N(C)C)c2)CC1 (stereo unspecified),cytotoxicity at 10 µM,9.58%
CC(C)N(C)CC(=O)NCCc1nc(C(F)(F)F)cs1,cytotoxicity at 10 µM,5.07%
Cc1ccc(C(CNCc2cnn(C(C)C)c2)N2CCOCC2)s1 (stereo unspecified),cytotoxicity at 10 µM,-21.3%
c1csc(-c2nc(CN3CCCC3Cn3cncn3)co2)c1 (stereo unspecified),cytotoxicity at 10 µM,-11.5%
O=C(c1ccccn1)N1CCc2ncnc(-c3ccncc3)c2CC1,cytotoxicity at 10 µM,-1.82%
Cc1nc(CN2CCN(Cc3cc4n(n3)CCNC4)CC2)cs1,cytotoxicity at 10 µM,-3.25%
CCCc1cc(C(=O)N2CCC3(CCCN(CCOC)C3=O)C2)cs1 (stereo unspecified),cytotoxicity at 10 µM,-167%
N[C@@H]1CCN(Cc2cc(-c3ccccc3OC(F)(F)F)no2)C[C@H]1O,cytotoxicity at 10 µM,2.42%
Cc1ccn(CCNc2ncnc3c2CCN(c2cnccn2)CC3)n1,cytotoxicity at 10 µM,-1.81%
Cc1nc(CCC(=O)N2Cc3cnc(-c4ccccc4)nc3C2)n[nH]1,cytotoxicity at 10 µM,-0.227%
CCc1ncc2c(n1)CN(c1cc(NC3CC3)nc(N)n1)C2,cytotoxicity at 10 µM,5.75%
O=C1NCCN1CCNCC1(O)CCCN(CCC2CCCCC2)C1=O (stereo unspecified),cytotoxicity at 10 µM,-1.04%
CCCc1nnc(N2CC[C@](C)(O)[C@H](C)C2)s1,cytotoxicity at 10 µM,-10.4%
CCCNC(=O)N1CCC(c2nnc(Cn3cccn3)n2C2CC2)CC1,cytotoxicity at 10 µM,-7.92%
CCCNC(=O)N1CCc2ccc(S(=O)(=O)N3CCN(C)CC3)cc2C1,cytotoxicity at 10 µM,-10%
Cc1cc(-c2nccn2CCN2CCCCC2CO)oc1C (stereo unspecified),cytotoxicity at 10 µM,0.264%
CC1(C(=O)NCc2cccnc2Oc2ccc(F)c(F)c2)CCCNC1 (stereo unspecified),cytotoxicity at 10 µM,-0.37%
Oc1cccc(-c2cc(C3CCN(Cc4cncnc4)C3)ccn2)c1 (stereo unspecified),cytotoxicity at 10 µM,5.06%
CCn1c(Cn2cncn2)nnc1C1CCN(Cc2cccnc2)CC1,cytotoxicity at 10 µM,5.91%
CCc1nc(N2CCC3(CC2)[C@H](O)C[C@@H]3O)ncc1C,cytotoxicity at 10 µM,6.02%
CCCn1nc(C)c(CNC(=O)c2snnc2C)c1C,cytotoxicity at 10 µM,-15.5%
O=C1CSc2ccccc2N1CC(=O)N1CCCCC1c1nccs1 (stereo unspecified),cytotoxicity at 10 µM,14.4%
CN(CCCO)Cc1cc(Cl)ccc1OCC(O)CN1CCCCCC1 (stereo unspecified),cytotoxicity at 10 µM,2.71%
CCCc1noc(-c2cn(CC(=O)N(CC)CC)nn2)n1,cytotoxicity at 10 µM,3.35%
Cc1ccc(N2CCN(C(=O)CCC(F)(F)F)C(C)C2)cc1 (stereo unspecified),cytotoxicity at 10 µM,-143%
CC(C)NC(=O)[C@@H]1C[C@@H](N)CN1C(=O)c1cc2c([nH]c1=O)CCCC2,cytotoxicity at 10 µM,-0.869%
CN(Cc1ccon1)C(=O)C1CC(=O)N(Cc2cccnc2)C1 (stereo unspecified),cytotoxicity at 10 µM,-3.83%
Cc1ccnc(N2CCC(=O)N(Cc3ccc(F)cc3)C(C(C)C)C2)n1 (stereo unspecified),cytotoxicity at 10 µM,0.538%
CN(C)CC1CN(Cc2nc(-c3cccnc3)no2)CCO1 (stereo unspecified),cytotoxicity at 10 µM,-2.03%
CC1COCCN1Cc1nc(-c2ccc(Br)s2)no1 (stereo unspecified),cytotoxicity at 10 µM,-2.45%
CC(Cn1ccnc1)NC(=O)C1(c2ccc(F)cc2)CCCC1 (stereo unspecified),cytotoxicity at 10 µM,-9.98%
O=C(NCc1cc[nH]n1)NCC(O)c1ccc(F)c(F)c1 (stereo unspecified),cytotoxicity at 10 µM,-21%
Cc1cccc(N2CCN(C(=O)NC(C)c3nncn3C)CC2)c1C (stereo unspecified),cytotoxicity at 10 µM,-4.41%
CCOc1ncccc1CNC(=O)Nc1ccc(OC)c(OC)c1,cytotoxicity at 10 µM,-3.82%
CC(CNC(=O)c1cc(C2CC2)on1)N1CCc2ccccc21 (stereo unspecified),cytotoxicity at 10 µM,-11.8%
O=C(CCn1cncn1)NCC(c1ccco1)N1CCCC1 (stereo unspecified),cytotoxicity at 10 µM,-3.62%
COc1ccsc1C(=O)N1CCCN(Cc2cscn2)CC1,cytotoxicity at 10 µM,-9.12%
Cc1nc(C)n(C2CCCN(C(=O)c3cccc4[nH]ncc34)C2)n1 (stereo unspecified),cytotoxicity at 10 µM,-4.72%
CC(C)c1nccn1C1CCCN(C(=O)c2ccc3c(c2)COC3)C1 (stereo unspecified),cytotoxicity at 10 µM,3.19%
O=C(CCN1CCN(c2ccc3nncn3n2)CC1)NC1CCCC1,cytotoxicity at 10 µM,-27.5%
CC(CNCc1ccncc1)Oc1ccccn1 (stereo unspecified),cytotoxicity at 10 µM,-1.71%
CCc1ccc(CN2CCc3ncnc(-c4cccnc4)c3CC2)o1,cytotoxicity at 10 µM,12.8%
CC(C)NC(=O)N1CCC2(CC1)C(=O)NCCN2Cc1ccccc1,cytotoxicity at 10 µM,1.29%
CC(=O)N1[C@H](CN(C)C)C[C@@H]2CN(C(=O)c3cnc(C)cn3)CC[C@@H]21,cytotoxicity at 10 µM,-2.89%
CN(C)C(=O)CC1CC2(CCN(CC3CC3)CC2)Oc2ccccc21 (stereo unspecified),cytotoxicity at 10 µM,-3.51%
Cc1ccoc1C1=NNC(=CN2CCOC(Cn3cccn3)C2)O1 (stereo unspecified),cytotoxicity at 10 µM,-7.69%
CCc1ccc(NC(=O)N2C[C@@H]3C[C@H](C(=O)NC4CCC4)[C@H](C2)O3)cc1,cytotoxicity at 10 µM,-2.25%
Cc1noc(C)c1CN1C(=O)[C@@H]2CC[C@H]1CN(Cc1ccc(Cl)cc1)C2,cytotoxicity at 10 µM,6.22%
CCCN1C[C@@H]2CC[C@H]1CN(C(=O)Cc1c(C)[nH]c(CC)nc1=O)C2,cytotoxicity at 10 µM,-0.529%
